For one assay, the target named is Tubulin (Bos taurus, UniProt Q6B856+Q862L2+Q862F3). The assay is described as follows: Drug concentration needed to produce a 50% reduction of bovine brain tubulin polymerization relative to the control.
In assay [1] the test system is L1210. The assay is described as follows: Increase in life span at the dose of 2.5 (mg/kg/day). It is filed as functional, Mus musculus.
Assay [2] has as its system P388. The assay can be described thus: Cytotoxicity against P388 leukemia. It is filed as functional, cell-based. As to conditions: Mus musculus.
Assay [3] in a line: Inhibition of DNA topoisomerase II from rat liver measured as 50% reduction in the amount of minicircle DNA relative to the control.
Assay [4] relates to L1210. The assay can be described thus: The number of mice survived for 30 days at the dose of 20 (mg/kg/day). It is filed as functional, Mus musculus.
Assay [5] deals with L1210. The assay is described as follows: Antitumor activity in vivo expressed as the percentage increase in life span at the dose of 20 (mg/kg/day). It is filed as functional, Mus musculus.
The subject of assay [6] is Lewis lung carcinoma cell line. The assay is described as follows: Mean body weight change at the dose of 21 (mg/kg/day). It is filed as functional, Mus musculus. In a few lines:
(§1)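 Male BDF1 mice (5 weeks) given 3.2 x 10^5 Lewis lung carcinoma cells iv on day 0, then dosed iv on days 1–5. Seven mice per group, 14 controls. Mean body weight change (g) taken from day 0 to day 6.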

Assay [7] deals with Lewis lung carcinoma cell line. The assay can be described thus: Antitumor activity in vivo expressed as the percentage increase in life span at the dose of 21 (mg/kg/day); (p<0.005). It is filed as functional, Mus musculus.
The test system of assay [8] is P388. The assay can be described thus: Increased life span at the P388 dose of 4 (mg/kg/day). It is filed as functional, Mus musculus. In a few lines: (§2)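 P388 leukaemia, 1 × 10^6 cells given sc to male CDF1 mice (5 weeks old) on day 0. Drug was dosed iv on days 1–5 in saline with 3.5% DMSO and 6.5% Tween 80. Groups had 7 mice; controls had 10. ILS was calculated from mean survival time of treated versus control mice, excluding 30-day survivors.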

In assay [9] the test system is Lewis lung carcinoma cell line. The assay is described as follows: Mean body weight change at the dose of 4 (mg/kg/day). It is filed as functional, Mus musculus. In outline: as §1
The nature of assay [10]: Inhibition of growth of colon carcinoma COLO 2-1 cell line. The conditions noted are these: Homo sapiens, read-out: ED50 (the source's name). It is filed as functional. In a few lines: (§3)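 Cells were seeded and cultured for 24 h, then exposed to drug for 96 or 4 h. Cells were counted by hemocytometer. IC50 is the concentration giving a 50% reduction in cell number relative to control.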

Assay [11] is described as follows: Inhibition of growth of hepatoma HLF cell line. The conditions noted are these: Homo sapiens, read-out: ED50 (the source's name). It is filed as functional. In outline: as §3
The next assay has as its system SBC-3. The assay can be described thus: Inhibition of growth of lung small cell carcinoma SBC-3 cell line. It is filed as functional. As to conditions: Homo sapiens, read-out: ED50 (the source's name). In outline: (§4)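 Human tumour cell lines plated and grown 24 h in a CO2 incubator, then exposed to compound for 96 or 4 h. Cells counted by hemocytometer. IC50 is the concentration giving 50% reduction in cell number versus untreated control.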

In assay [12] the test system is Lewis lung carcinoma cell line. The assay is described as follows: Mean body weight change at the dose of 2.3 (mg/kg/day). It is filed as functional, Mus musculus. In outline: as §1
The test system of assay [13] is Lewis lung carcinoma cell line. The assay is described as follows: Percentage inhibition of tumor growth at the lewis lung dose of 12 (mg/kg/ day); (p<0.01). It is filed as functional, Mus musculus. In a few lines: (§5)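 Lewis lung carcinoma fragments (2 mm3) implanted sc into male BDF1 mice (5 weeks) on day 0. Compound given iv on days 4–8, in saline or saline with 3.5% DMSO and 6.5% Tween 80. Seven mice per group, 10 controls. Percent inhibition from mean tumour weight versus control on day 17; p<0.05, 0.01 or 0.001 versus control.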

In assay [14] the test system is L1210. The assay is described as follows: Antitumor activity in vivo expressed as the percentage increase in life span at the dose of 10 (mg/kg/day). It is filed as functional, Mus musculus.
The nature of assay [15]: Inhibition of growth of lung non-small cell carcinoma PC-7 cell line. It is filed as functional. As to conditions: Homo sapiens, read-out: ED50 (the source's name). In a few lines: as §3
Assay [16] deals with Lewis lung carcinoma cell line. The assay can be described thus: Mean body weight change at the dose of 12 (mg/kg/day). It is filed as functional, Mus musculus. In outline:
as §1

In a further assay the test system is COLO 320DM. The assay can be described thus: Inhibition of growth of colon carcinoma COLO 320DM. It is filed as functional. The conditions noted are these: Homo sapiens, read-out: ED50 (the source's name). In a few lines: as §3
The subject of assay [17] is Lewis lung carcinoma cell line. The assay is described as follows: Antitumor activity in vivo expressed as the percentage increase in life span at the dose of 12 (mg/kg/day); (p<0.001). It is filed as functional, Mus musculus.
The test system of assay [18] is Lewis lung carcinoma cell line. The assay can be described thus: Antitumor activity in vivo expressed as the percentage increase in life span at the dose of 2.32 (mg/kg/day); (p<0.005). It is filed as functional, Mus musculus.
The test system of the next assay is A549. The assay can be described thus: Inhibition of growth of lung non-small cell carcinoma A-549 cell line. It is filed as functional. The conditions noted are these: Homo sapiens, read-out: ED50 (the source's name). In outline: as §3
The subject of assay [19] is Lewis lung carcinoma cell line. The assay can be described thus: Antitumor activity in vivo expressed as the percentage increase in life span at the dose of 4 (mg/kg/day); (p<0.001). It is filed as functional, Mus musculus.
In assay [20] the test system is P388. The assay is described as follows: Increased life span at the P388 dose of 2.3 (mg/kg/day). It is filed as functional, Mus musculus. In a few lines:
as §2

For assay [21], the system named is L1210. The assay is described as follows: The number of mice survived for 30 days. It is filed as functional, Mus musculus.
In assay [22] the test system is Lewis lung carcinoma cell line. The assay is described as follows: Antitumor activity in vivo expressed as the percentage increase in life span at the dose of 7 (mg/kg/day); (p<0.001). It is filed as functional, Mus musculus.
A short description of assay [23]: Inhibition of growth of renal cancer G-402 cell line. It is filed as functional. The conditions noted are these: Homo sapiens, read-out: ED50 (the source's name). In a few lines: as §4
Assay [24] deals with P388. The assay can be described thus: Increased life span at the P388 dose of 7 (mg/kg/day). It is filed as functional, Mus musculus. In a few lines:
as §2

For assay [25], the system named is Lewis lung carcinoma cell line. The assay can be described thus: Percentage inhibition of tumor growth at the lewis lung dose of 7 (mg/kg/day); (p<0.05). It is filed as functional, Mus musculus. In outline:
as §5

Assay [26] can be described thus: Inhibition of growth of lung small cell carcinoma RERF-LC-MA cell line. The conditions noted are these: Homo sapiens; read-out: ED50 (the source's name). It is filed as functional. In a few lines: as §3
A further assay has as its system ACHN. The assay can be described thus: Inhibition of growth of renal cancer ACHN cell line. It is filed as functional. The conditions noted are these: Homo sapiens, read-out: ED50 (the source's name). In a few lines: as §4
A further assay is filed under the species Homo sapiens. The assay is described as follows: Inhibition of growth of hepatoma HLE cell line. It is filed as functional. As to conditions: read-out: ED50 (the source's name). In a few lines: as §3
The subject of assay [27] is Lewis lung carcinoma cell line. The assay is described as follows: Mean body weight change at the dose of 7 (mg/kg/day). It is filed as functional, Mus musculus. In outline:
as §1

The source of these data is ChEMBL document CHEMBL1127046, “Antitumor agents. 3. Synthesis and biological activity of 4 beta-alkyl derivatives containing hydroxy, amino, and amido groups of 4'-O-demethyl-4-desoxypodophyllotoxin as antitumor agents” (J Med Chem, 1993).

Converted amounts (≈) assume the structure as drawn. Bounds are passed on as bounds.

As to `COc1cc([C@@H]2c3cc4c(cc3[C@@H](CCN(C)C)C3COC(=O)[C@@H]32)OCO4)cc(OC)c1O.Cl` (stereo partly drawn), the concentration for half-maximal inhibition (IC50) (as a rule, the midpoint of a concentration-inhibition curve) against Tubulin is over 100 µM; with P388 [2] it was 0.06 µM; in assay [3], 36.7 µM. For the same compound, the ILS max in the assay with L1210 [1] is 67%.
On to `CCCCCCN(C)CC[C@@H]1c2cc3c(cc2[C@@H](c2cc(OC)c(O)c(OC)c2)[C@H]2C(=O)OCC12)OCO3.Cl` (stereo partly drawn), for which the IC50 is over 167 µM at Tubulin, 0.019 µM in the assay with P388 [2] and 61.4 µM in assay [3]. Further, the Survivors in the assay with L1210 [4] is 6. For the same compound, the ILS max in the assay with L1210 [5] was determined as 106%.
For `COc1cc([C@@H]2c3cc4c(cc3[C@@H](O[C@@H]3O[C@@H]5CO[C@@H](C)O[C@H]5[C@H](O)[C@H]3O)[C@H]3COC(=O)[C@H]23)OCO4)cc(OC)c1O` [ETOPOSIDE], the bwc is reported as -3.8 g in assay [6]; -0.4 g in assay [9]; 0 g in [12]; -2.6 g in assay [16]; -0.8 g in assay [27]. In addition, the ILS max in [7] is 91%; in the assay on P388 [8] it was 196%; in the assay on L1210 [14], 102%; in assay [17] it was 81%; in assay [18] it was 17%; in [19], 24%. For the same compound, the ILS max was determined as 151% in the assay on P388 [20], 21% in assay [22] and 226% in the assay with P388 [24]. In addition, the EC50 was found to be 59 µg/mL (≈ 100 µM) in assay [10]; 19 µg/mL (≈ 32.3 µM) in assay [11]; 1.6 µg/mL (≈ 2.72 µM) with SBC-3; 35 µg/mL (≈ 59.5 µM) in assay [15]; 14 µg/mL (≈ 23.8 µM) with COLO 320DM; 2.9 µg/mL (≈ 4.93 µM) in the assay on A549. The EC50 was 4.8 µg/mL (≈ 8.16 µM) in [23], over 59 µg/mL in assay [26], 13 µg/mL (≈ 22.1 µM) in the assay on ACHN and 1.5 µg/mL (≈ 2.55 µM) in the assay listed under Homo sapiens. Further, the results for the Inhibition in assay [13] and in assay [25] were 60% and 39%, respectively. The compound further yielded a Survivors in the assay with L1210 [21] of 3. For the same compound, the IC50 with P388 [2] turned out to be 0.01 µM; in [3], 59.2 µM.
